Measurements taken from ChEMBL document CHEMBL1137333, “Synthesis, radiosynthesis, and biological evaluation of carbon-11 labeled 2beta-carbomethoxy-3beta-(3'-((Z)-2-haloethenyl)phenyl)nortropanes: candidate radioligands for in vivo imaging of the serotonin transporter with positron emission tomography” (J Med Chem, 2006).

What was measured:
Cynomolgus monkey [1] = test: Uptake in anesthetized cynomolgus monkey occipital after 85.0 mins; assay type: ADME, organism-based, Macaca mulatta, Occipital cortex; conditions: rhesus monkey, in vivo
Method in brief: (§1)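 Baseline microPET scan (P4 scanner) of anesthetized cynomolgus monkeys after injection of the carbon-11 labelled nortropane tracer. Two baseline studies were run per tracer. Radioactivity was followed over time in regional brain time-activity curves.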

Cynomolgus monkey [2] = test: Uptake in anesthetized cynomolgus monkey midbrain after 35.0 mins; assay type: ADME, organism-based; conditions: in vivo; method in brief: as §1
Cynomolgus monkey [3] = test: Uptake in anesthetized cynomolgus monkey thalamus after 85.0 mins; assay type: ADME, organism-based; conditions: in vivo
Method in brief: (§2)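 Baseline microPET (Concorde P4) scan in anesthetized cynomolgus monkeys after injection of the carbon-11 labeled tracer, with no chase drug. Regional brain time-activity curves were followed over the scan. Tracer radiochemical purity and specific activity were determined by analytical HPLC at the time of injection.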

Cynomolgus monkey [4] = test: Ratio of uptake in putamen to cerebellum of anesthetized cynomolgus monkey after 65 mins; assay type: ADME, organism-based; conditions: in vivo
Method in brief: (§3)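 Baseline microPET (Concorde P4) in anesthetized cynomolgus monkey after injection of the [11C]-labelled tracer. Regional time-activity curves were taken, and each region's uptake was divided by cerebellum uptake (low-SERT reference) at 65, 85 and 105 min postinjection.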

Cynomolgus monkey [5] = test: Uptake in anesthetized cynomolgus monkey medulla after 2.5 mins; assay type: ADME, organism-based, Medulla of organ; conditions: in vivo; method in brief: as §1
Cynomolgus monkey [6] = test: Ratio of uptake in midbrain to cerebellum of anesthetized cynomolgus monkey after 85 mins; assay type: ADME, organism-based; conditions: in vivo; method in brief: as §3
Cynomolgus monkey [7] = test: Uptake in anesthetized cynomolgus monkey putamen after 85.0 mins; assay type: ADME, organism-based; conditions: in vivo; method in brief: as §2
Cynomolgus monkey [8] = test: Uptake in anesthetized cynomolgus monkey caudate after 27.5 mins; assay type: ADME, organism-based, Caudate nucleus; conditions: in vivo
Method in brief: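 Baseline microPET (Concorde P4) regional brain time-activity curves in anesthetized cynomolgus monkey following injection of the [11C]-labelled tracer, with radioactivity followed over the scan.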

Cynomolgus monkey [9] = test: Ratio of uptake in medulla to cerebellum of anesthetized cynomolgus monkey after 105 mins; assay type: ADME, organism-based; conditions: in vivo, 1.75 h; method in brief: as §3
Cynomolgus monkey [10] = test: Uptake in anesthetized cynomolgus monkey pons after 85.0 mins; assay type: ADME, organism-based; conditions: in vivo; method in brief: as §2
Cynomolgus monkey [11] = test: Uptake in anesthetized cynomolgus monkey pons after 27.5 mins; assay type: ADME, organism-based; conditions: in vivo; method in brief: as §2
Cynomolgus monkey [12] = test: Uptake in anesthetized cynomolgus monkey putamen after 45.0 mins; assay type: ADME, organism-based; conditions: in vivo, 0.75 h; method in brief: as §2
Cynomolgus monkey [13] = test: Ratio of uptake in midbrain to cerebellum of anesthetized cynomolgus monkey after 105 mins; assay type: ADME, organism-based; conditions: in vivo, 1.75 h; method in brief: as §3
Cynomolgus monkey [14] = test: Ratio of uptake in thalamus to cerebellum of anesthetized cynomolgus monkey after 65 mins; assay type: ADME, organism-based; conditions: in vivo; method in brief: as §3
Cynomolgus monkey [15] = test: Uptake in anesthetized cynomolgus monkey putamen after 3.5 mins; assay type: ADME, organism-based; conditions: in vivo; method in brief: as §2
Cynomolgus monkey [16] = test: Ratio of uptake in caudate to cerebellum of anesthetized cynomolgus monkey after 105 mins; assay type: ADME, organism-based; conditions: in vivo, 1.75 h; method in brief: as §3
Cynomolgus monkey [17] = test: Uptake in anesthetized cynomolgus monkey occipital after 4.5 mins; assay type: ADME, organism-based, Occipital cortex; conditions: in vivo, 0.075 h; method in brief: as §1
Cynomolgus monkey [18] = test: Uptake in anesthetized cynomolgus monkey frontal after 15.5 mins; assay type: ADME, organism-based, Frontal cortex; conditions: in vivo; method in brief: as §1
Cynomolgus monkey [19] = test: Uptake in anesthetized cynomolgus monkey thalamus after 135.0 mins; assay type: ADME, organism-based; conditions: in vivo, 2.25 h; method in brief: as §2
Cynomolgus monkey [20] = test: Uptake in anesthetized cynomolgus monkey putamen after 27.5 mins; assay type: ADME, organism-based; conditions: in vivo; method in brief: as §2
Cynomolgus monkey [21] = test: Uptake in anesthetized cynomolgus monkey pons after 135.0 mins; assay type: ADME, organism-based; conditions: in vivo, 2.25 h; method in brief: as §2
Cynomolgus monkey [22] = test: Ratio of uptake in pons to cerebellum of anesthetized cynomolgus monkey after 85 mins; assay type: ADME, organism-based; conditions: in vivo; method in brief: as §3
Cynomolgus monkey [23] = test: Uptake in anesthetized cynomolgus monkey medulla after 27.5 mins; assay type: ADME, organism-based, Medulla of organ; conditions: in vivo; method in brief: as §1
Cynomolgus monkey [24] = test: Uptake in anesthetized cynomolgus monkey medulla after 6.5 mins; assay type: ADME, organism-based, Medulla of organ; conditions: in vivo; method in brief: as §1
Cynomolgus monkey [25] = test: Uptake in anesthetized cynomolgus monkey putamen after 135.0 mins; assay type: ADME, organism-based; conditions: in vivo, 2.25 h; method in brief: as §2
Cynomolgus monkey [26] = test: Uptake in anesthetized cynomolgus monkey pons after 125.0 mins; assay type: ADME, organism-based; conditions: in vivo; method in brief: as §2
Cynomolgus monkey [27] = test: Uptake in anesthetized cynomolgus monkey medulla after 75.0 mins; assay type: ADME, organism-based, Medulla of organ; conditions: in vivo, 1.25 h; method in brief: as §1
Cynomolgus monkey [28] = test: Uptake in anesthetized cynomolgus monkey medulla after 22.5 mins; assay type: ADME, organism-based, Medulla of organ; conditions: in vivo, 0.375 h; method in brief: as §1

## [11CH3]OC(=O)[C@@H]1C2CCC(C[C@@H]1c1cccc(/C=C/Br)c1)N2 (stereo partly drawn)
Cynomolgus monkey [1]
  Drug uptake: 5.21
Cynomolgus monkey [2]
  Drug uptake: 7.4
Cynomolgus monkey [3]
  Drug uptake: 6.55
Cynomolgus monkey [4]
  Ratio: 1.5
Cynomolgus monkey [5]
  Drug uptake: 1.32
Cynomolgus monkey [6]
  Ratio: 1.8
Cynomolgus monkey [7]
  Drug uptake: 7.16
Cynomolgus monkey [8]
  Drug uptake: 5.98
Cynomolgus monkey [9]
  Ratio: 1.7
Cynomolgus monkey [10]
  Drug uptake: 7.24
Cynomolgus monkey [11]
  Drug uptake: 6.51
Cynomolgus monkey [12]
  Drug uptake: 7.28
Cynomolgus monkey [13]
  Ratio: 1.9
Cynomolgus monkey [14]
  Ratio: 1.3
Cynomolgus monkey [15]
  Drug uptake: 1.96
Cynomolgus monkey [16]
  Ratio: 1.7
Cynomolgus monkey [17]
  Drug uptake: 2.14
Cynomolgus monkey [18]
  Drug uptake: 3.21
Cynomolgus monkey [19]
  Drug uptake: 5.83
Cynomolgus monkey [20]
  Drug uptake: 6.85
Cynomolgus monkey [21]
  Drug uptake: 7.4
Cynomolgus monkey [22]
  Ratio: 1.6
Cynomolgus monkey [23]
  Drug uptake: 7.08
Cynomolgus monkey [24]
  Drug uptake: 5.27
Cynomolgus monkey [25]
  Drug uptake: 6.51
Cynomolgus monkey [26]
  Drug uptake: 6.47
Cynomolgus monkey [27]
  Drug uptake: 7.18
Cynomolgus monkey [28]
  Drug uptake: 6.96
